TRPC6 activator – activates the mouse TRPC6 cation channel; B-score at 10 µM; actives 0.13% (n = 310,000); HEK293-TRPC6 membrane potential dye fluorescence; active compounds read high; AID 2550;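 active = B-score of the integrated fluorescence ratio above library mean plus 3 SD, and starting fluorescence ratio within library mean plus 5 SD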;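 note: higher score means more depolarization so channel activation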
TRPC6 inh – mouse TRPC6 channel inhibition; Q61143; HEK293-TRPC6, membrane potential dye, ACh-evoked depolarization; active compounds read low; B-score at 10 µM; actives 1.1% (n = 310,000); AID 2553;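 active = B-score under library mean minus 3 SD, initial fluorescence not abnormally high, positive integrated signal ratio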;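 note: B-score derived from integrated fluorescence ratio over the kinetic read; more negative B-score means stronger inhibition of depolarization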
TRPC4 inh – blocks the mouse TRPC4 cation channel; B-score at 10 µM; Q9QUQ5; HEK293 TRPC4beta/mu-opioid, DAMGO-evoked Fluo4 calcium flux; active compounds read low; actives 0.39% (n = 300,000);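 active = B-score over 3 SD under the library average, no early fluorescence shift, positive overall ratio signal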
Target sequence (Q9QUQ5 whole entry, looked up): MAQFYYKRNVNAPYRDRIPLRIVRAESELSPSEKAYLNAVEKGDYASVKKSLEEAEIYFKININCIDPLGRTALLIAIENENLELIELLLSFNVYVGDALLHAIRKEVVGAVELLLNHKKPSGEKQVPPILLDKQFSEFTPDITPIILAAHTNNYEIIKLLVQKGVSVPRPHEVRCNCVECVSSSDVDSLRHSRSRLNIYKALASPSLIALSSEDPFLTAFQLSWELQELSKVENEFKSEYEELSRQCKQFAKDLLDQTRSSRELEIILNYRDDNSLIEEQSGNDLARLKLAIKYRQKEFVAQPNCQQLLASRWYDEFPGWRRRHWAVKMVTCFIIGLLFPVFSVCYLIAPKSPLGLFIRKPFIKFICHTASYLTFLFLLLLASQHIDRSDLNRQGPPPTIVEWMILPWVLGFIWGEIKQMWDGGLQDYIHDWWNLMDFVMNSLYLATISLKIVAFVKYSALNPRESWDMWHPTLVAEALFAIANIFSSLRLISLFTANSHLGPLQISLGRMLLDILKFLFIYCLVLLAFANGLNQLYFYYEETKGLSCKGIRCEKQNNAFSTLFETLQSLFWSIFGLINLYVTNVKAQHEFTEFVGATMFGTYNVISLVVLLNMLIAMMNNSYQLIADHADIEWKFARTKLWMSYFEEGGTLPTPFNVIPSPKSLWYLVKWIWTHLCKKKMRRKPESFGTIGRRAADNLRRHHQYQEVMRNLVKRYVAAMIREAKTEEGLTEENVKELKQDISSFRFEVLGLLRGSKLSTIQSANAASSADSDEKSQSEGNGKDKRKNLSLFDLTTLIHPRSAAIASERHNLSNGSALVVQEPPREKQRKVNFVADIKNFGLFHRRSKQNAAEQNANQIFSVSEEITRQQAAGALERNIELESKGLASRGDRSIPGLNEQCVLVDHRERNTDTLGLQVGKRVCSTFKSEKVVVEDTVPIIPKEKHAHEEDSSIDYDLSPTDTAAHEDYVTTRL
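Material: HEK293 cells with stable TRPC4beta plus mu-opioid receptor expression; probe or stimulus: DAMGO in two steps, submaximal then maximal; technique: Fluo4 calcium fluorescence by kinetic imaging, 5 s 1 Hz baseline; measure: integrated fluorescence ratio relative to baseline, converted to per-well B score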
TRPC4 potent – TRPC4 (mouse) allosteric potentiation. Q9QUQ5. HEK293 TRPC4beta/mu-opioid, DAMGO EC20, Fluo-4 Ca2+ flux; active compounds read high. B-score at 10 µM. actives 0.42% (n = 310,000). AID 2227;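 active = B-score of calcium response area above 5 SD of library B-scores, with initial fluorescence ratio within 5 SD of library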;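 note: B-score of integrated fluorescence ratio over time as area under calcium response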
TRPC4 agonist – TRPC4 (mouse) channel activation; HEK293 TRPC4beta/mu-opioid, Fluo4 calcium fluorescence; active compounds read high; actives 0.49% (n = 310,000); Q9QUQ5; B-score at 10 µM;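 active = B-score above 5 SD of library B-scores, and initial fluorescence ratio not above library mean plus 5 SD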;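 note: positive B-score marks a calcium rise read as TRPC4 activation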
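Material: TRPC4beta and mu-opioid receptor HEK293 stable cells | Incubation: 45 min room-temperature Fluo4 loading, 110 s read | Detection: Kinetic Fluo4 calcium fluorescence | Measure: Integrated baseline-normalised fluorescence ratio, converted to per-well B score | Benchmarks: Low control buffer alone, high control maximal DAMGO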
CR mimetic SO – caloric restriction mimetics inhibiting age-related superoxide in yeast. AID 2690. S. cerevisiae aged cells, superoxide DHE fluorescence; active compounds read low. actives 0.18% (n = 330,000). superoxide response (% of plate mean), % at 10 µM;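 active = superoxide response under a set limit, about three screen SD below normal, cut at about 65% in these data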;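 note: yeast aged for seven days with compound at 30 °C before DHE staining; 100% = average MFI of all compound-treated wells on the plate with controls excluded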
TRPC4 sel inh 2 – second selectivity test of TRPC6 inhibitors: effect on mouse TRPC4 | shares compounds with TRPC6 inh | HEK293 TRPC4/MOR, membrane potential dye fluorescence; channel activated by saturating DAMGO dose | inhibition, % at 10 µM | actives 42% (n = 920);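 active = compounds whose fluorescence signal differed from control wells by over 3 SD, either direction, in both duplicate plates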
TRPC4 spec – selectivity of TRPC6 inhibitors: effect on mouse TRPC4; HEK293 TRPC4/mu-opioid, membrane potential fluorescence; shares compounds with TRPC6 inh; activity change, negative = inhibition, % at 10 µM; AID 2777; actives 61% (n = 920);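 active = rise or fall in signal beyond 3 SD of buffer-only wells in both replicate plates, either sign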;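 note: integrated kinetic ratio of fluorescence range over baseline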
HEK293 MPD ctr 2-1 – second counter-screen for TRPC6 inhibitors: parental HEK293 cells. parental HEK293 membrane potential dye fluorescence; maximal acetylcholine challenge after compound addition. actives 31% (n = 920). shares compounds with TRPC6 inh. signal change vs control, % at 10 µM;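 active = membrane potential signal moving either way by over 3 SD of the maximum-effect control, in both duplicate plates, meaning non-specific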
HEK293 MPD ctr-1 – parental HEK293 nonspecific activity of TRPC6 inhibitors. shares compounds with TRPC6 inh. parental HEK293 membrane potential dye fluorescence. membrane potential signal change, % at 10 µM. actives 60% (n = 920);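 active = membrane potential signal shifting up or down by more than 3 SD of buffer-only wells, on both duplicate plates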
HEK293 MPD ctr-2 – counter-screen for TRPC6 modulators: effect in parental HEK293 cells. actives 51% (n = 2,400). shares compounds with TRPC6 inh. AID 488924. membrane potential signal change, % at 10 µM. membrane potential dye fluorescence;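 active = membrane potential signal moves up or down beyond 5 SD from buffer-only wells, on both duplicate plates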
HEK293 MPD ctr 2-2 – second check of TRPC6 modulator effects in parental HEK293 cells. shares compounds with TRPC6 inh. actives 14% (n = 2,400). AID 488926. inhibition, % at 10 µM. membrane potential dye fluorescence; after compound, maximal acetylcholine stimulation;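 active = membrane potential signal drops by more than 5 SD from the mean control signal, in both duplicate plates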;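 note: plate controls were acetylcholine ECmax control wells for no effect and buffer only wells for full effect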
TRPC4 ctr mod – tests whether TRPC6 modulators also affect mouse TRPC4; shares compounds with TRPC6 inh; HEK293 TRPC4/mu-opioid, membrane potential fluorescence; percent change from control (negative = decrease, positive = increase), % at 10 µM; actives 69% (n = 2,400); AID 488927;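 active = membrane potential signal moved up or down beyond 5 SD of buffer control wells, in both duplicate plates, actives on both sides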;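 note: plate controls were assay buffer wells for no effect and DAMGO maximal-effect wells for full effect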
TRPC4/MOR inh 2 – second check of whether TRPC6 modulators also affect mouse TRPC4. shares compounds with TRPC6 inh. HEK293 TRPC4/mu-opioid, membrane potential dye fluorescence; stimulated with maximal-effect DAMGO. inhibition, % at 10 µM. actives 55% (n = 2,400);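 active = drop in membrane potential signal beyond 5 SD of the control wells in both duplicate plates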;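 note: TRPC4 counter screen for TRPC6 hits run under conditions tuned for TRPC6 not TRPC4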
TRPC6 block conf – confirmation of mouse TRPC6 inhibitors. shares compounds with TRPC6 inh. HEK293-TRPC6, membrane potential dye, ACh-evoked depolarization. inhibition, % at 10 µM. actives 43% (n = 3,300);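 active = fluorescence ratio falls more than 5 SD below the full-stimulation control mean, in both duplicate runs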;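 note: integrated fluorescence ratio of peak minus minimum over baseline after agonist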
TRPC6 act confirm – mouse TRPC6 activator confirmation; HEK293-TRPC6 membrane potential dye fluorescence, FDSS; shares compounds with TRPC6 inh; activation, % at 10 µM; AID 488961; actives 11% (n = 2,800);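 active = ratio signal rise beyond 5 SD above unstimulated control wells' mean, seen in both duplicate runs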;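 note: plate controls were buffer EC0 wells for no effect and acetylcholine ECmax response for full effect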
* hit, by the source's call; i = inactive; . = no result shown. A selection: hits, their analogues and other compounds. The true share with any hit is near 2.3%.

SMILES	TRPC6 activator	TRPC6 inh	TRPC4 inh	TRPC4 potent	TRPC4 agonist	CR mimetic SO	HEK293 MPD ctr-2	HEK293 MPD ctr 2-2	TRPC4 ctr mod	TRPC4/MOR inh 2	TRPC6 block conf	TRPC6 act confirm	others
O=C(Nc1c2c(nn1-c1ccc(F)cc1)CSC2)c1ccc(S(=O)(=O)N2CCOCC2)cc1	i	-5.6*	i	i	i	122	i	i	i	i	i	i
CC1CCCN(C(=O)C2COc3ccccc3O2)C1 (stereo not given)	i	-5*	i	i	i	109	i	i	8.5%*	i	49%*	.
COc1ccc(OC)c2nc(-c3ccncc3)ccc12	i	i	i	i	i	116	.	.	.	.	.	.
Cn1c(-c2ccccc2)cnc1SCC(=O)N1CCCCC1	i	i	i	i	i	99	.	.	.	.	.	.
O=C(Cc1cccs1)N/N=C/C=C/c1ccccc1	i	i	i	i	i	84	.	.	.	.	.	.
COC(=O)CSc1nc(-c2ccccc2)c2c(c1C#N)CCCC2	i	i	i	i	i	105	.	.	.	.	.	.
Cc1cc(C)nc(Nc2nc(C)c3cc4c(cc3n2)OCO4)n1	i	-6.8*	i	i	i	79	.	.	.	.	i	i	TRPC4 sel inh 2=i;TRPC4 spec=9.0%*;HEK293 MPD ctr 2-1=-138%*;HEK293 MPD ctr-1=8.5%*
O=C(O)c1ccc(-c2ccc(/C=c3/sc4nc5ccccc5n4c3=O)o2)cc1Cl	32*	i	i	15*	58*	102	560%*	i	112%*	i	i	82%*
COc1ccc(N(CC(=O)Nc2ccccc2C)S(=O)(=O)c2c(C)[nH]c(=O)[nH]c2=O)cc1	i	i	i	i	i	96	.	.	.	.	.	.
c1ccc2c(c1)CCc1ccccc1C2=C1CCNCC1	i	-7.2*	i	i	i	110	.	.	.	.	i	i	TRPC4 sel inh 2=60%*;TRPC4 spec=3.8%*;HEK293 MPD ctr 2-1=i;HEK293 MPD ctr-1=2.8%*
COC(=O)c1ccsc1NC(=O)CN1CCN(Cc2ccc3c(c2)OCO3)CC1	i	-6.7*	i	i	i	96	.	.	.	.	i	.	TRPC4 sel inh 2=i;TRPC4 spec=19%*;HEK293 MPD ctr 2-1=389%*;HEK293 MPD ctr-1=16%*
O=C(NCCCN1CCOCC1)C1Nc2ccc(OC(F)(F)F)cc2C2C=CCC12 (stereo not given)	i	-9.7*	i	i	i	104	i	i	i	i	i	i
O=C(c1ccc(Cl)c(S(=O)(=O)Nc2ccc(F)cc2)c1)N1CCN(c2ccccn2)CC1	i	-10*	i	i	i	103	.	.	.	.	i	i	TRPC4 sel inh 2=i;TRPC4 spec=9.5%*;HEK293 MPD ctr 2-1=i;HEK293 MPD ctr-1=4.3%*
CCOc1cc(CN2CCCCC2)ccc1OC	i	i	i	i	i	102	.	.	.	.	.	.
O=C(NCc1ccccc1)/C(=C/c1ccccc1)NC(=O)c1ccco1	i	i	i	i	i	99	.	.	.	.	.	.
COc1cc(OC)cc(C(=O)Nc2ccc3c(c2)CCCN3C(=O)c2cccs2)c1	i	i	i	i	i	98	.	.	.	.	.	.
C=CCNc1nc(S(=O)Cc2ccc(C)cc2)nc2c1CCCC2 (stereo not given)	i	i	i	i	i	87	.	.	.	.	.	.
CC(=O)c1c(C(C)=O)c(C)n(Cc2ccc3c(c2)OCO3)c1C	i	i	i	i	i	103	.	.	.	.	.	.
c1ccc(CN2CCN(c3nc(NCc4ccco4)c4ccccc4n3)CC2)cc1	i	i	i	i	i	100	.	.	.	.	.	.
CCN(CC)CCNC(=S)NC(=O)c1cn(-c2ccccc2)nc1-c1ccc(OC)cc1	i	-5.1*	i	i	i	92	i	i	i	58%*	i	i
Cc1ccc(S(=O)(=O)N2CCN(C(=O)CSc3nc4ccccc4o3)C2)cc1	i	i	i	i	i	89	.	.	.	.	.	.
Cc1cc(Br)ccc1NC(=O)c1sc2ncnc(N3CCN(c4ccccn4)CC3)c2c1C	i	i	i	i	i	95	.	.	.	.	.	.
CCCCCOc1ccc(Br)cc1CSC(=N)N	i	-6.4*	i	i	i	.	135%*	i	24%*	76%*	i	.
OC(C#CCN1CCCC1)(c1ccccc1)c1cccc(F)c1 (stereo not given)	i	-5.5*	i	i	i	86	i	123%*	14%*	32%*	96%*	.
COc1ccc(/C=N\Nc2ccc([N+](=O)[O-])cc2[N+](=O)[O-])c(C(=O)O)c1OC	i	i	i	i	i	98	.	.	.	.	.	.
Cc1cc(N2CCCC2)ccc1/C=C1\NC(=S)N(C)C1=O	52*	i	i	i	70*	81	i	i	33%*	i	i	32%*
CCN(CC)S(=O)(=O)c1ccc(N2CCOCC2)c(NC(=O)C23CC4CC(CC(Cl)(C4)C2)C3)c1	i	-6.4*	i	i	i	106	164%*	i	i	i	38%*	.
OCCN1CCN(c2ncnc3sc(-c4ccccc4)cc23)CC1	i	-6.2*	i	i	i	95	i	i	-9.5%*	36%*	i	i

From PubChem BioAssay
